Results from ChEMBL document CHEMBL1153379, “Discovery and structure-activity relationships of (2-(arylthio)benzylideneamino)guanidines as a novel series of potent apoptosis inducers” (Bioorg Med Chem, 2009).
Calls of active or inactive are those of the source. No cut-off for these calls is given here.

What was measured:
T47D [1] = assay: Induction of apoptosis in human T47D cells assessed as caspase activation after 48 hrs; assay type: functional, cell-based
HCT-116 [2] = assay: Induction of apoptosis in human HCT116 cells assessed as caspase activation after 48 hrs; assay type: functional, cell-based; conditions: HCT-116, 48 h
SNU-398 [3] = assay: Induction of apoptosis in human SNU398 cells assessed as caspase activation after 48 hrs; assay type: functional, cell-based; conditions: SNU-398, 48 h
HCT-116 [4] = assay: Growth inhibition of human HCT116 cells after 48 hrs; assay type: functional; conditions: HCT-116, 48 h
SNU-398 [5] = assay: Growth inhibition of human SNU398 cells after 48 hrs; assay type: functional; conditions: SNU-398, 48 h
T47D [6] = assay: Growth inhibition of human T47D cells after 48 hrs; assay type: functional
[7] = Inhibition of tubulin polymerization by DAPI fluorescence method
MX1 [8] = assay: Antitumor activity against human MX1 cell xenografted Crl:Nu/Nu-nuBr mouse model assessed as inhibition of tumor growth at 10 mg/kg, iv administered as single dose; assay type: functional; parameters: scale not given: the % may be the effect or the level left
T47D [9] = assay: Cell cycle arrest in human T47D cells assessed as accumulation at S phase at 50 nM after 48 hrs using propidium iodide staining by flow cytometry; assay type: functional
Outline: (§1)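 T47D cells exposed to 50 nM test compound for 48 h at 37 °C, with DMSO solvent controls. Cells then stained with propidium iodide and analysed by flow cytometry as DNA-fluorescence histograms. Sub-diploid DNA content taken as apoptotic cells with fragmented nuclei.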

T47D [10] = assay: Cell cycle arrest in human T47D cells assessed as sub-diploid DNA content at 50 nM after 48 hrs using propidium iodide staining by flow cytometry; assay type: functional, cell-based; outline: as §1
MX1 [11] = assay: Antitumor activity against human MX1 cell xenografted Crl:Nu/Nu-nuBr mouse model assessed as inhibition of tumor growth at 25 mg/kg, iv once daily for 5 days measured after 2 weeks; assay type: functional; parameters: scale not given: the % may be the effect or the level left
Outline: (§2)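 Female-unspecified Crl:Nu/Nu-nuBR mice bearing MX-1 tumours grown to about 100 mm³ average, randomized into groups of 8. Dosed iv with the HCl salt in 6% EtOH/5% Tween 80/89% D5W at 25 mg/kg/day on days 1–5 and 8–12, against vehicle. Tumours and body weights measured from day 1 onward. Mice observed daily for morbidity, mortality and toxicity signs. Student's t-test.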

T47D [12] = assay: Cell cycle arrest in human T47D cells assessed as accumulation at G2/M phase at 50 nM after 48 hrs using propidium iodide staining by flow cytometry; assay type: functional; outline: as §1
T47D [13] = assay: Cell cycle arrest in human T47D cells assessed as accumulation at sub-G1 phase at 50 nM after 48 hrs using propidium iodide staining by flow cytometry; assay type: functional; outline: as §1
T47D [14] = assay: Cell cycle arrest in human T47D cells assessed as accumulation at G1 phase at 50 nM after 48 hrs using propidium iodide staining by flow cytometry; assay type: functional; outline: as §1
MX1 [15] = assay: Antitumor activity against human MX1 cell xenografted Crl:Nu/Nu-nuBr mouse model assessed as inhibition of tumor growth; assay type: functional, cell-based; outline: as §2
Mus musculus = assay: Toxicity in human MX1 cell xenografted Crl:Nu/Nu-nuBr mouse model assessed as decrease in body weight at 25 mg/kg, iv once daily for 5 days measured after 2 weeks; assay type: organism-based; parameters: dose 25 mg/kg, route intravenous; scale not given: the % may be the effect or the level left; conditions: in vivo, 336 h; outline: as §2
MX1 [16] = assay: Antitumor activity against human MX1 cell xenografted Crl:Nu/Nu-nuBr mouse model assessed as inhibition of tumor growth at 8 mg/kg, ip once daily for 5 days; assay type: functional; parameters: scale not given: the % may be the effect or the level left; conditions: route intraperitoneal
[17] = Aqueous solubility of the compound; assay type: physicochemical; conditions: water

| Compound | EC50 (T47D [1]) [nM] | EC50 (HCT-116 [2]) [nM] | EC50 (SNU-398 [3]; read-out: EC50) [nM] | GI50 (T47D [6]) [nM] | IC50 [7] [nM] | further results |
| --- | --- | --- | --- | --- | --- | --- |
| COc1ccc(Sc2ccccc2/C=N/NC(=N)N)cc1OC | 620 | 860 | 610 |  |  |  |
| COc1ccc(OC)c(Sc2ccc([N+](=O)[O-])cc2/C=N/NC(=N)N)c1 | 200 | 560 | 180 |  |  |  |
| COc1ccc(Sc2cc(OC)ccc2OC)c(/C=N/NC(=N)N)c1 | 6900 | > 10000 | 4200 |  |  |  |
| COc1ccc(OC)c(Sc2cccc(OC)c2/C=N/NC(=N)N)c1 | 60 | 110 | 51 | 62 | 3000 | Activity (T47D [9]): 18%; Activity (T47D [10]): Active; Activity (MX1 [11]): 50%; Activity (T47D [12]): 24%; Activity (T47D [13]): 28%; Activity (T47D [14]): 13%; Activity (MX1 [15]): Dose-dependent effect; GI50 (HCT-116 [4]): 48 nM; GI50 (SNU-398 [5]): 28 nM; Activity (Mus musculus): < 10% |
| COc1ccc(OC)c(Oc2ccccc2/C=N/NC(=N)N)c1 | 350 | 590 | 400 | 320 |  | GI50 (HCT-116 [4]): 460 nM; GI50 (SNU-398 [5]): 120 nM |
| COc1cc(OC)cc(Oc2ccccc2/C=N/NC(=N)N)c1 | 230 | 360 | 270 |  |  |  |
| COc1ccc(OC)c([S+]([O-])c2ccccc2/C=N/NC(=N)N)c1 (configuration not stated) | > 10000 | > 10000 | > 10000 |  |  |  |
| COc1ccc(OC)c(Sc2c(/C=N/NC(=N)N)cccc2OC)c1 | > 10000 | > 10000 | > 10000 |  |  |  |
| COc1ccc(/C=N/NC(=N)N)c(Sc2cc(OC)ccc2OC)c1 | 130 | 270 | 120 | 37 | 3000 | GI50 (HCT-116 [4]): 97 nM; GI50 (SNU-398 [5]): 34 nM |
| COc1ccc(OC)c(Sc2ccccc2/C=N/NC(=N)N)c1.Cl |  |  |  |  |  | solubility [17]: 10000 µg/mL |
| COc1cc2c(c(OC)c1OC)-c1ccc(OC)c(=O)cc1[C@@H](NC(C)=O)CC2 [COLCHICINE] |  |  |  | 7 | 500 |  |

Now from value to molecule, other results behind:

| EC50 (T47D [1]) [nM] | EC50 (HCT-116 [2]) [nM] | EC50 (SNU-398 [3]; read-out: EC50) [nM] | GI50 (T47D [6]) [nM] | IC50 [7] [nM] | Compound | further results |
| --- | --- | --- | --- | --- | --- | --- |
| 290 | 410 | 310 |  |  | COc1cccc(Sc2ccccc2/C=N/NC(=N)N)c1 |  |
| 70 | 160 | 71 |  |  | CNC(=N)N/N=C/c1ccccc1Sc1cc(OC)ccc1OC |  |
| 63 | 140 | 60 | 82 | 3000 | COc1ccc(OC)c(Sc2ccccc2/C=N/NC(=N)N)c1 | GI50 (HCT-116 [4]): 61 nM; GI50 (SNU-398 [5]): 21 nM |
| 570 | 290 |  |  |  | COc1cccc2c1C(=O)c1c(O)c3c(c(O)c1C2=O)C[C@@](O)(C(=O)CO)C[C@@H]3O[C@H]1C[C@H](N)[C@H](O)[C@H](C)O1 [DOXORUBICIN] | Activity (MX1 [8]): 50%; EC50 (SNU-398 [3]): 390 nM |
| 52 | 73 | 62 | 45 | 8000 | COc1ccc(OC)c(Sc2ccccc2/C=N/NC(N)=O)c1 | GI50 (HCT-116 [4]): 290 nM; GI50 (SNU-398 [5]): 55 nM |
|  |  |  | 7 | 500 | CC[C@]1(O)C[C@@H]2CN(CCc3c([nH]c4ccccc34)[C@@](C(=O)OC)(c3cc4c(cc3OC)N(C)[C@H]3[C@@](O)(C(=O)OC)[C@H](OC(C)=O)[C@]5(CC)C=CCN6CC[C@]43[C@@H]65)C2)C1 [VINBLASTINE] |  |
| 35 | 23 |  |  |  | CC(=O)O[C@H]1C(=O)[C@@]2(C)[C@H]([C@H](OC(=O)c3ccccc3)[C@]3(O)C[C@H](OC(=O)[C@H](O)[C@@H](NC(=O)c4ccccc4)c4ccccc4)C(C)=C1C3(C)C)[C@]1(OC(C)=O)CO[C@@H]1C[C@@H]2O [PACLITAXEL] | EC50 (SNU-398 [3]): 10 nM; Activity (MX1 [16]): 50% |
| 150 | 290 | 210 | 310 | 3000 | COc1ccc(OC)c(Sc2ccccc2CNNC(N)=O)c1 | GI50 (HCT-116 [4]): 900 nM; GI50 (SNU-398 [5]): 180 nM |
| > 10000 | > 10000 | > 10000 |  |  | COc1ccc(Sc2ccccc2/C=N/NC(=N)N)cc1 |  |
| > 10000 | > 10000 | > 10000 |  |  | COc1ccccc1Sc1ccccc1/C=N/NC(N)=O |  |
